# D1 mod: D1 dopamine receptor (human) allosteric modulation. HEK293 D1, CRE-luciferase, dopamine EC30 potentiation; actives deviate in either direction. B-score at 10 µM. actives 5.9% (n = 58,000);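 active = luminescence count or its row- and column-corrected plate score outside the 99.7% band of the plate's sample wells, on either side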
# Target sequence (P21728 whole entry, looked up): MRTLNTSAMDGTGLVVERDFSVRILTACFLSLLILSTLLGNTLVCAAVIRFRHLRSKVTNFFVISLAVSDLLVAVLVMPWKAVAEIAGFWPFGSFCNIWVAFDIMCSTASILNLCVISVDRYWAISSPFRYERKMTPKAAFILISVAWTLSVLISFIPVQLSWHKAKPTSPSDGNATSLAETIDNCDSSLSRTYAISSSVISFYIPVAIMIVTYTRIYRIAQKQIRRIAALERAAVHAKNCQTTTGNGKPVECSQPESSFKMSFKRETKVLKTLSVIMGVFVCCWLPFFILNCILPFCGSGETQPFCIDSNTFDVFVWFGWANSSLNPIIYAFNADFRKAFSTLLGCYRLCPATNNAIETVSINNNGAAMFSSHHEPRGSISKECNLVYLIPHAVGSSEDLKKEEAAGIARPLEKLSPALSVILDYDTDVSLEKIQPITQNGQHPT
# AP ELISA ortho: orthogonal test for alternative complement pathway inhibitors | Human serum alternative complement pathway, LPS-coated ELISA, C3 deposition; tested in compound mixtures | inhibition, % at 5 µM | actives 0.08% (n = 62,000);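 active = inhibition above 30% in each of the two pooled mixtures holding the compound, so the lower value exceeds 30%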;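 note: 0% = serum in Mg-EGTA without compound and 100% = EDTA serum blank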
#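 Assay system: Human serum alternative complement pathway, C3 deposition on LPS-coated wells | Incubation: 1 h serum-compound exposure at 37 °C | Doses: 5 µM per compound in ten-compound mixtures | Read-out: Percent inhibition | Technique: ELISA with HRP anti-human C3 antibody, TMB substrate, absorbance 450 nm | Replication: Two pool placements per compound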
# hDAT+cocaine: human DAT dopamine uptake with cocaine, either direction. Q01959. LLC-PK1 hDAT cells, [14C]-dopamine uptake with cocaine IC80; actives deviate in either direction. B-score at 10 µM. actives 1.3% (n = 110,000). AID 449768;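 active = Z score or B-score, a plate-position-corrected score, falls beyond the plate's 99.7% confidence bounds, in either direction; inactive = both scores lie inside the 99.7% bounds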;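 note: scored against the spread of the other compound wells on the same plate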
# WNV protease inh: blocks West Nile virus NS2B-NS3 protease activity. P06935. WNV NS2B-NS3 protease, fluorogenic substrate Ex360/Em465; hits give low values. z-score (test concentration not listed). actives 0.18% (n = 65,000). AID 577; in the data active = z-score below about -3
# D1 PAM confirm: D1 receptor (human) allosteric modulation, confirmed. shares compounds with D1 mod. luminescence at 10 µM. actives 88% (n = 2,200). HEK293 D1 CRE-luciferase, dopamine EC30 potentiation; hits give high values;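 active = luminescence in either of two replicates above the same-plate mean plus 3 SD of the low-dose dopamine control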
# D1 no dopamine: activates D1 CRE-luciferase signal without dopamine present. actives 0.8% (n = 1,900). shares compounds with D1 mod. HEK293 D1 CRE-luciferase, luminescence, no dopamine; hits give high values. luminescence at 10 µM; in the data active = luminescence above about 3900
# Isoprot counter: isoproterenol response counter-screen activity for D1 modulators. actives 63% (n = 2,200). luminescence at 10 µM. shares compounds with D1 mod. HEK293 D1 CRE-luciferase, isoproterenol EC30 counter-screen; hits give high values;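 active = luminescence in either replicate above plate mean of wells with a partly effective reference agonist dose plus 3 SD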;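 note: isoproterenol raises cAMP through native beta-adrenoceptor Gs so signal bypasses D1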
# Active calls of the source: *; x = no result given. The sample as a whole holds a higher share of hits than the screen did.
SMILES,D1 mod,AP ELISA ortho,hDAT+cocaine,WNV protease inh,D1 PAM confirm,D1 no dopamine,Isoprot counter
CN(CC(=O)Nc1c(Cl)cccc1Cl)C(=O)CCCN1C(=O)c2ccccc2C1=O,x,x,0.57,x,x,x,x
O=C(COc1cccc(NC(=O)c2ccco2)c1)c1ccccc1,0.59,1,0.29,-0.43,x,x,x
O=C(O)CCC(=O)N1CCc2cc(S(=O)(=O)N3CC=C(c4ccccc4)CC3)ccc21,x,19,0.79,-1.9,x,x,x
COC(=O)C(C)Sc1nnc2n(-c3cccc(C)c3)c(=O)c3c4c(sc3n12)CCCC4 (stereo unspecified),9.3*,-21,-0.43,0.52,16844*,1688,5352*
CCOc1cc(-c2c(C)c(CC)nc(N)c2C#N)ccc1O,1.9*,19,0.61,-0.31,10600*,1960,3752*
COCCCNC(=O)C(C#N)c1nc2ccccc2nc1N1CCCC1 (stereo unspecified),12*,x,0.066,0.22,18008*,1688,12040*
Cc1ccc(-c2nc3ncccn3c2NC(=O)C2CC2)cc1,2.8*,2,0.36,0.23,8360*,1836,2576
COc1ccc(CCC(C)Nc2ccc(F)cc2)cc1 (stereo unspecified),x,x,-0.5,x,x,x,x
CCCn1c2ccccc2c2nnc(SCC(=O)Nc3ncccn3)nc21,20*,8,0.9,-0.47,22748*,1692,7964*
CCOC(=O)c1cc(-c2ccccc2)sc1NC(=O)c1ccc(OC)cc1,x,x,-0.17,x,x,x,x
CCOc1ccccc1C1NC(=O)NC(C)=C1C(=O)OC1CCCCC1 (stereo unspecified),4.2*,13,0.49,-0.81,5388*,1456,2264
c1coc(-c2nn3c(-c4ccco4)nnc3s2)c1,2.8*,-7,x,-1.3,12468*,1852,3112*
Cc1ccc(CNC(=O)c2cc3c(C)nc4ccccc4c3o2)cc1,x,x,1.3,x,x,x,x
Cc1ccc(-c2cc(-c3ccc4c(c3)OCO4)c(C#N)c(N)n2)o1,5.9*,-4,0.82,-0.26,8720*,1720,3424
Cc1nc(SCC#N)c2c(C)c(C)sc2n1,5.8*,3,-0.049,0.49,13352*,1616,3812*
Cc1ccccc1CS(=O)(=O)CCC(=O)NCCCN1CCN(c2ccccc2F)CC1,-3.1,18,-0.76,0.42,x,x,x
O=C(c1nc(-c2ccccc2)n(-c2ccccc2)n1)N1CCN(S(=O)(=O)c2ccccc2)CC1,-0.39,-2,1.8,-0.63,x,x,x
CCCCn1nc2cc(C(=O)NCc3ccc(OC(F)(F)F)cc3)ccc2c1OC,x,x,-0.052,x,x,x,x
O=C(CSCc1cccc(Cl)c1)N/N=C/c1ccc(OCC(=O)N2CCCCC2)cc1,x,x,1.5,x,x,x,x
CC(C)(C)C1=Nn2c(nnc2C2CCCCC2)SC1,24*,x,1.1,0.33,19908*,1652,4100*
CCCNC(=O)c1cnc(Sc2ncc(C(F)(F)F)cc2Cl)n1C,x,x,-0.35,x,x,x,x
N#CCOc1nc(N2CCOCC2)nc(N2CCOCC2)n1,1.6,1,-0.02,-1.2,x,x,x
CNC(=O)N(C1=NCC(C)S1)c1ccc(F)cc1F (stereo unspecified),5.3*,8,-0.08,2.2,16972*,1640,3116*
O=c1cc(CN2CCN(c3ccccc3)CC2)c2c(ccc3ccccc32)o1,0.63,2,-0.017,0.01,x,x,x
CCN(CC(=O)NC)S(=O)(=O)c1ccc(Br)cc1,0.12,9,-0.05,-0.65,x,x,x
SMILES,D1 mod,AP ELISA ortho,hDAT+cocaine,WNV protease inh,D1 PAM confirm,D1 no dopamine,Isoprot counter
CN(C(=O)COC(=O)COc1ccccc1F)C1CCS(=O)(=O)C1 (stereo unspecified),0.35,15,-1,-0.56,x,x,x
Cc1ccc(Cl)c2c1NC(=O)C2(O)CC(=O)c1ccc(Br)cc1 (stereo unspecified),x,x,1,x,x,x,x
COc1cc(OC)cc(C(=O)N2CCN(C(=O)c3ccc(OC)c(OC)c3)CC2)c1,14*,17,-0.62,-0.18,19992*,1652,3732*
Cc1cccc(-n2nnnc2SCc2csc(-c3ccccc3)n2)c1,2.1,1,-0.41,-0.0046,x,x,x
CCOC(=O)C1=C(c2ccccc2)N2CCS(=O)(=O)N=C2S1,7.1*,1,-0.65,0.17,9940*,1656,2960
COc1ccc(CCNC(=O)c2cccnc2)cc1OC,3.4*,2,0.099,0.15,6704,1660,2624
c1ccc(-c2nn3nnnc3c3ccccc23)cc1,12*,8,0.2,-1,13348*,1552,3684*
CCOC(=O)c1[nH]c(C)c(C(=O)NC2CCN(C(=O)OCC)CC2)c1C,2.1*,2,2.3,0.48,5396,1508,3156
Cc1nc2nc(-c3ccc(Cl)cc3)[nH]n2c(=O)c1C,x,x,-0.21,x,x,x,x
COC(=O)N[C@H](CC(C)=O)c1ccccc1,x,x,-0.16,x,x,x,x
CCOC(=O)c1c(NC(=O)CN2CCOCC2)sc2c1CCCC2=O,5.4*,6,0.3,-1.1,8480*,1768,2892*
O=C(O)c1ccc2c(c1)-c1nc3ccccc3n1C2=O,x,x,-0.96,x,x,x,x
Nc1ncnc2c1ncn2CCNCCc1ccccc1,0.013,-2,-0.56,-0.64,x,x,x
CCOC(=O)CSc1nc2cc(OCC)ccc2cc1C#N,2.3,10,-0.68,-0.72,x,x,x
CC1Cc2nc(SCC(=O)NC3CCCCC3)n(C)c(=O)c2S1 (stereo unspecified),-0.014,x,-0.12,0.07,x,x,x
CC(C)OC(=O)CSc1nnc(-c2cccnc2)n1Cc1ccccc1,-0.43,10,-0.46,-0.23,x,x,x
CCOC(=O)c1cnn(-c2cccc(Cl)c2)c1N,4.6*,16,0.35,-1.4,12468*,1660,3736
CSc1nc(N2CCOCC2)c2c3c(sc2n1)CCCC3,11*,16,-0.14,0.7,11612*,1664,4140*
Cn1cnc2c1c(=O)n(Cc1cccc(Br)c1)c(=O)n2C,11*,6,0.028,0.09,12308*,1656,4408*
CCCCn1c2nc3ccccc3nc2c2c(=O)n(CCC(C)C)cnc21,1.7,7,1,-0.08,x,x,x
CCCc1[nH]nc2c1C(c1cccnc1)C(C#N)=C(N)O2 (stereo unspecified),6.7*,18,-1.1,1.2,3948,1664,2336
N#Cc1nc(N2CCOCC2)nc(N2CCOCC2)n1,5.1*,5,0.31,1.3,12340*,1704,3540*
Clc1ccc(-c2nnc3sc(-c4ccc(Br)o4)nn23)c(Cl)c1,-0.42,5,x,-0.53,x,x,x
COc1ccc(-c2coc3cc(O)ccc3c2=O)cc1,x,x,-0.18,x,x,x,x
CCc1ccc2nc(SCC(=O)N(CC)CC)c(C#N)cc2c1,3.1*,22,-0.9,-0.29,8128*,1728,3652*
COC(=O)C[C@H]1c2cc(C(F)(F)F)ccc2S(=O)(=O)N1Cc1ccccc1,x,x,0.079,x,x,x,x
Cc1ccc2c(c1)c(-c1ccccc1)nc1nncn12,9.1*,14,-0.77,0.68,13296*,1752,3264*
C=C(C)CSc1nc(N)c2c(C)c(C)sc2n1,11*,13,0.44,0.39,16788*,1564,3412*
CCOc1nc(C#N)nc(N2CCCCC2)n1,2.6*,-1,0.035,2.6,10912*,1612,3268*
CCN(CC(=O)Nc1c(C(=O)OC)[nH]c2ccccc12)c1ccc2c(c1)OCO2,8.3*,0,1,0.25,11912*,1772,4496*
